SMILES strings stand for the structures.

As usually defined, the IC50 is the concentration at which inhibition is half-maximal. Usually bioavailability stands for the share of a dose that reaches the circulation, judged against a reference dose that is usually intravenous. A word on the inhibition: it is the share of the control response that was lost under treatment. By fraction unbound is commonly meant free concentration divided by total concentration.

Series [1] is described as follows: Plasma concentration in C57BL/6 mouse at 100 mg/kg, po after 2 hrs. It counts as ADME, organism-based. On the set-up: dose 100 mg/kg, route oral.
Series [2] in a line: Plasma concentration in C57BL/6 mouse at 1 mg/kg, po after 2 hrs. Format: ADME, organism-based. More on the design: dose 1 mg/kg, route oral.
The test system of series [3] is Mus musculus. Put plainly: In vivo inhibition of FLAP in C57BL/6 mouse assessed as LTB4 production in calcimycin-stimulated whole blood at 10 mg/kg, po after 2 hrs by ELISA (reference value: 100 +/- 13.3%). Format: functional. More on the design: scale not given: the % may be the effect or the level left. (In general: In an ELISA, binding on a coated surface is turned into a signal by an enzyme label.)

Series [4] concerns the target T1, Arachidonate 5-lipoxygenase-activating protein (Mus musculus, UniProt P30355).
T1 sequence (P30355 whole entry): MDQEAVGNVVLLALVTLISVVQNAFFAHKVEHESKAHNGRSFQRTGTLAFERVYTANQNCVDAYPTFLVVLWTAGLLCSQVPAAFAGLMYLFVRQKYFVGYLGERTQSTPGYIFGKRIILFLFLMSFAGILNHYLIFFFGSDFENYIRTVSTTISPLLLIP
As to the kind of experiment: Inhibition of FLAP in calcimycin-stimulated mouse whole blood assessed as inhibition of LTB4 synthesis preincubated for 15 mins followed by calcimycin stimulation measured after 30 mins. The method in brief:
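Mouse whole blood run by the same protocol as the human whole blood LTB4 assay (compound 15 min at 37 °C, 100 µM final calcimycin 30 min, HTRF LTB4 read-out). Geometric mean (n ≥ 3) of duplicate 8-point curves.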

Series [5] can be described thus: Oral bioavailability in dog at 10 mg/kg. Format: ADME, organism-based, Canis lupus familiaris. To be noted: in vivo. The method in brief:
(§1)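 iv 1 mg/kg in 70 % PEG; po 10 mg/kg as suspension in 0.5 % methyl cellulose/0.015 % Tween. Blood sampled at 11 timepoints (0, 5, 15, 30 min, 1, 2, 4, 6, 8, 12, 24 h) per dose; mean of n = 3. Clearance expressed as percent of hepatic blood flow.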

Series [6] concerns the target Leukotriene B4 receptor 1 (Homo sapiens) (UniProt Q15722). Put plainly: Inhibition of BLT1 (unknown origin) at 10 uM relative to control.
Series [7] deals with T2, Leukotriene A-4 hydrolase (Homo sapiens) (UniProt P09960).
T2 sequence (whole entry): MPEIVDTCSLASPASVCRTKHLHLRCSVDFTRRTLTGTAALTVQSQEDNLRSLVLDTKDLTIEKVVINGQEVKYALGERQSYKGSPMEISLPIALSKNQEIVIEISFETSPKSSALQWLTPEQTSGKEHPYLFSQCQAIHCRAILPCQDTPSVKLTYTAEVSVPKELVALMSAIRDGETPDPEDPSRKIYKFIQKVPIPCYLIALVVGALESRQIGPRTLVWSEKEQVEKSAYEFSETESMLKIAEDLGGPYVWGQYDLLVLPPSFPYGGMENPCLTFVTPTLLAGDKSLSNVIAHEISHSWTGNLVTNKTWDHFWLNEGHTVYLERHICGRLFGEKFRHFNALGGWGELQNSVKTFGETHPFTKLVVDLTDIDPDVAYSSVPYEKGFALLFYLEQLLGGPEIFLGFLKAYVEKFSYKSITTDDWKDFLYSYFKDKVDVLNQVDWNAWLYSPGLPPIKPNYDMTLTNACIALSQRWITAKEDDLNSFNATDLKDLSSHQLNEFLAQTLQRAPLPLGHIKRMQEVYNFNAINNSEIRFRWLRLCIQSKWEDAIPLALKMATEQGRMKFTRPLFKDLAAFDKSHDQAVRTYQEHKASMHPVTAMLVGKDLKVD
Put plainly: Inhibition of LTA4 hydrolase (unknown origin) at 10 uM relative to control.

For series [8], the system named is Canis familiaris. As to the kind of experiment: Clearance in dog at 1 mg/kg, iv and 10 mg/kg, po relative to hepatic blood flow. It counts as ADME, organism-based, Canis lupus familiaris, Liver. The settings on record: in vivo. The method in brief: as §1
Series [9] in a line: Fraction unbound in human plasma by equilibrium dialysis method. Format: ADME, cell-free. The method in brief: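 Unbound fraction in human plasma determined by equilibrium dialysis, in duplicate.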
For orientation: In equilibrium dialysis only unbound substance equilibrates across the membrane.

In series [10] the test system is Mus musculus. Put plainly: In vivo inhibition of FLAP in C57BL/6 mouse assessed as LTB4 production in calcimycin-stimulated whole blood at 100 mg/kg, po after 2 hrs by ELISA (reference value: 100 +/- 13.3%). Format: functional. More on the design: scale not given: the % may be the effect or the level left.
Series [11] addresses Cytochrome P450 3A4 (Homo sapiens, UniProt P08684). As to the kind of experiment: Inhibition of CYP3A4 in human liver microsomes using midazolam as substrate preincubated for 10 mins followed by NADPH addition measured after 6 mins. It counts as ADME. The procedure, abridged:
(§2)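 Human liver microsomes (0.05 mg/mL protein) with cocktail substrates: 4 µM diclofenac (2C9), 3 µM dextromethorphan (2D6), 2.5 µM midazolam (3A4). Compound in 0.1 M potassium phosphate pH 7.4 preincubated 10 min at 37 °C; NADPH added, reaction 6 min at 37 °C.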

A short description of series [12]: Oral bioavailability in rat at 10 mg/kg. To be noted: in vivo. It counts as ADME, organism-based. The procedure, abridged: as §1
Series [13] concerns the target T3, Arachidonate 5-lipoxygenase-activating protein (Homo sapiens, UniProt P20292).
T3 sequence (P20292 whole entry): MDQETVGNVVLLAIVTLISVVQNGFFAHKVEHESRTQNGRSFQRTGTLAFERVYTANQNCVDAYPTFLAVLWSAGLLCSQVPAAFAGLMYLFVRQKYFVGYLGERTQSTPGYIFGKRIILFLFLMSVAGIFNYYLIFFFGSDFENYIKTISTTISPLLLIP
As to the kind of experiment: Displacement of [125I]-L-691831 from human FLAP expressed in insect SF9 cell membranes after 2 hrs by Topcount analysis. Background: In a radioligand displacement assay an active substance lowers the binding of a labelled ligand.

The subject of series [14] is Hepatocyte. Put plainly: Unbound clearance in human hepatocytes at 1 uM measured over 6 hrs by LC/MS analysis relative to hepatic blood flow. Format: ADME, cell-based, Liver. The method in brief:
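Cryopreserved human hepatocytes (1 million cells/mL) with 1 µM compound at 37 °C for 6 h; compound remaining measured by LC/MS over a duplicate 6-timepoint (0 to 6 h) curve. Clearance derived from the ln(% remaining) vs time slope and corrected by the human plasma unbound fraction; expressed as percent of hepatic blood flow.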

Series [15] in a line: Metabolic stability in human liver microsomes at 1 uM preincubated for 10 mins followed by NADPH addition measured over 60 mins by LC/MS analysis relative to hepatic blood flow. It counts as ADME. To be noted: read-out: Stability. The procedure, abridged:
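Human liver microsomes (1 mg/mL protein) with test compound at 1 µM, preincubated 10 min at 37 °C before adding NADPH. Remaining compound followed over a 0–60 min time course, as duplicate 8-timepoint curves. The slope of ln(% remaining) against time gives clearance, expressed as percent of hepatic blood flow.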

Series [16] can be described thus: Volume of distribution at steady state in dog at 1 mg/kg, iv and 10 mg/kg, po. Format: ADME, organism-based, Canis lupus familiaris. The settings on record: in vivo, read-out: Vdss. The procedure, abridged:
as §1

A short description of series [17]: Permeability across apical to basolateral side in human Caco2 cells measured up to 2 hrs by LC/MS/MS analysis. Format: ADME, cell-based. To be noted: Caco-2, read-out: permeability. The procedure, abridged:
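Caco-2 cells seeded at 1-2 x 10^5 cells/cm2 on 0.4 µm PET filter inserts, cultured 10 to 25 days. Compound in HTP-4 buffer applied to apical donor side; donor sampled at start and end, receiver sampled over up to 2 h; quantified by LC/MS/MS. Duplicate 6-timepoint (0 to 2 h).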

Series [18] deals with Cytochrome P450 2C9 (Homo sapiens, UniProt P11712). As to the kind of experiment: Inhibition of CYP2C9 in human liver microsomes using dichlofenac as substrate preincubated for 10 mins followed by NADPH addition measured after 6 mins. Format: ADME. The procedure, abridged:
as §2

Leukotriene B4 receptor 1 (Homo sapiens), sequence (Q15722 whole entry): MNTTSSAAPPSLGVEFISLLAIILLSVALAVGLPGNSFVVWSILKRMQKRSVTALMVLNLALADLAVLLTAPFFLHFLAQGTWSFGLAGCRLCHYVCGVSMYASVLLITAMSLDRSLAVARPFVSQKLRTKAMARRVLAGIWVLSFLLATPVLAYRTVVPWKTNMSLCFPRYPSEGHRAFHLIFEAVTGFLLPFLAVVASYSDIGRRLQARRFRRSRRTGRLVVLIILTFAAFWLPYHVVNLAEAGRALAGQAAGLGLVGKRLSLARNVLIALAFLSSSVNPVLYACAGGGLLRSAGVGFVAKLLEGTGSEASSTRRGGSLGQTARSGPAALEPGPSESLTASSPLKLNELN
Cytochrome P450 3A4, sequence (P08684 whole entry): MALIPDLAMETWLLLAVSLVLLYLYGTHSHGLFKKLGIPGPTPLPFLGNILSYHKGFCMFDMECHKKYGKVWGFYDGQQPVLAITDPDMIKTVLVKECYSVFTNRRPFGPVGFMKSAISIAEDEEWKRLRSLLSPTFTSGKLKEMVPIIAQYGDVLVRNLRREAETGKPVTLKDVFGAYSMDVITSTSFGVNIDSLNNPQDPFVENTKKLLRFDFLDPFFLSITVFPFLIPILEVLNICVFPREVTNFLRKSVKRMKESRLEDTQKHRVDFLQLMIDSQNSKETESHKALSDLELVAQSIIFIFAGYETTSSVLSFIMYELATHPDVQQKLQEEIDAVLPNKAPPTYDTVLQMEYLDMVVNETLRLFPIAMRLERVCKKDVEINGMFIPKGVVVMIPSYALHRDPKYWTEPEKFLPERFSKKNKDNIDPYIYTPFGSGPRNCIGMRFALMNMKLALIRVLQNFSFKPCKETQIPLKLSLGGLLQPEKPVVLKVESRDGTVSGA
Cytochrome P450 2C9, sequence (P11712 whole entry): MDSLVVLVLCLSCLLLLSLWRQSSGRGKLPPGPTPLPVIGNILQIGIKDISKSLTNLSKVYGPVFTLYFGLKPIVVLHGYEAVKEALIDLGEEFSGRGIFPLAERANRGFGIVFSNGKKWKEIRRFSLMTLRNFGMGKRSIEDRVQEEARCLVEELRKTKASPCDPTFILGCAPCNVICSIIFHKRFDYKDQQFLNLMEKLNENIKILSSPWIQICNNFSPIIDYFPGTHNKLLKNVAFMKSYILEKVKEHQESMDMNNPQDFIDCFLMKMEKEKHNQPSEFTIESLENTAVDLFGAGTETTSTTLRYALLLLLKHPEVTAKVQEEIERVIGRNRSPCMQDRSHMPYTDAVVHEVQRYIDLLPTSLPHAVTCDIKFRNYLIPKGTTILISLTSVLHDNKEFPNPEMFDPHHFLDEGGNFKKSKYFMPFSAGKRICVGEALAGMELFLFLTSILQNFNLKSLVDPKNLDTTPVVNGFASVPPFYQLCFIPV

On to `CN(C)C(=O)Cn1cc(-c2nc([C@@](C)(c3ccc(-c4cnc(N)nc4)cc3)C3CC3)no2)cn1` [BI 665915], for which the concentration at 2 h stood at 152 µM in [1] and 1.7 µM in series [2]. The Activity in [3] is reported as 35.2%; in series [10], 5.1%. The IC50 in [4] was 4.8 µM; in series [11] it was above 30 µM; in [13] it was 0.0017 µM; in series [18], above 30 µM. Moreover, the values for the bioavailability in series [5] and in series [12] were 58% and 63%, respectively. Further, the inhibition in series [6] and in series [7] was below 50% each time. The compound also displayed a CL in [8] of 2.8%. The fraction unbound in series [9] turned out to be 0.047. Besides, in series [14], the CL free was 8.7%. Besides, the hepatic extraction ratio at 1 h, 1 µM in series [15] stood at 0.33. Further, the Vd in series [16] was 1.2 L/kg. In addition, the Papp A→B at 2 h in series [17] amounted to 340 nm/s.

(Values after ChEMBL document CHEMBL3414472, “Synthesis, SAR, and series evolution of novel oxadiazole-containing 5-lipoxygenase activating protein inhibitors: discovery of 2-[4-(3-{(r)-1-[4-(2-amino-pyrimidin-5-yl)-phenyl]-1-cyclopropyl-ethyl}-[1,2,4]oxadiazol-5-yl)-pyrazol-1-yl]-N,N-dimethyl-acetamide (BI 665915)” (J Med Chem, 2015).)
